The source of these data is ChEMBL document CHEMBL1124417, “Synthesis and hypertensive activity of neuropeptide Y fragments and analogues with modified N- or C-termini or D-substitutions” (1989).

Some results are limits rather than exact numbers.

The subject of test [1] is Rattus norvegicus. The test is described as follows: Hypertensive potency in conscious rats after intra arterial administration. In kind it is functional. A digest of the protocol:
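Male Sprague-Dawley rats (240-280 g), conscious; catheters placed under pentobarbital anaesthesia (40 mg/kg) with ≥2 h recovery. Peptides in saline given intraarterially as 100-µL bolus. ΔMAP = posttreatment minus mean pretreatment saline zero values (n = 4).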

In test [2] the test system is Rattus norvegicus. The test is described as follows: Mean arterial pressure was measured in conscious rats after intra arterial administration at 400 ug/kg dosage. In kind it is functional, Artery. A digest of the protocol: (§1)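 Conscious male Sprague-Dawley rats (240-280 g), catheterised under pentobarbital (40 mg/kg), ≥2 h recovery. Saline peptide solutions as intraarterial 100-µL bolus. MAP via pressure transducer, computed as [[…] + diastolic]. ΔMAP = value at 1 min minus mean pretreatment saline zero values (n = 4). Means ± SEM, n ≥ 3.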

In test [3] the test system is Rattus norvegicus. The test is described as follows: Mean arterial pressure was measured in conscious rats after intra arterial administration at 40 ug/kg dosage. The class given is functional, Artery. An outline of the steps: as §1
A short description of test [4]: Relative potency measured as ratio of ED50 of NPY to ED50 of analogue. In kind it is functional.

By ED50 is commonly meant the dose at which the effect has come halfway, by size or by number of responders.

H-YPSKPDNPGEDAPA-OH yielded an ED50 with Rattus norvegicus [1] greater than 0.4 mg/kg. In addition, the “Delta MAP” value in the test on Rattus norvegicus [2] and with Rattus norvegicus [3] was less than 5 in each case.

Regarding `CC[C@H](C)[C@H](NC(=O)[C@H](Cc1ccc(O)cc1)NC(=O)[C@@H](N)Cc1c[nH]cn1)C(=O)N[C@@H](CC(N)=O)C(=O)N[C@@H](CC(C)C)C(=O)N[C@H](C(=O)N[C@H](C(=O)N[C@@H](CCCN=C(N)N)C(=O)N[C@@H](CCC(N)=O)C(=O)N[C@@H](CCCN=C(N)N)C(=O)N[C@@H](Cc1ccc(O)cc1)C(N)=O)[C@@H](C)O)[C@@H](C)CC`, the median effective dose (ED50) in the test on Rattus norvegicus [1] is greater than 0.4 mg/kg. In addition, the “Delta MAP” value with Rattus norvegicus [2] was 7; with Rattus norvegicus [3] it was less than 5.

Take `CC[C@H](C)[C@H](NC(=O)[C@H](Cc1ccc(O)cc1)NC(=O)[C@H](Cc1c[nH]cn1)NC(=O)[C@H](CCCN=C(N)N)NC(=O)[C@H](CC(C)C)NC(=O)[C@H](C)NC(=O)[C@H](CO)NC(=O)[C@H](Cc1ccc(O)cc1)NC(=O)[C@H](Cc1ccc(O)cc1)NC(=O)[C@H](CCCN=C(N)N)NC(=O)[C@H](C)NC(=O)[C@H](CC(C)C)NC(=O)[C@H](CC(=O)O)NC(=O)[C@H](CCC(=O)O)NC(=O)[C@H](C)NC(=O)[C@@H]1CCCN1C(=O)[C@H](C)NC(=O)[C@H](CC(=O)O)NC(=O)[C@H](CCC(=O)O)NC(=O)[C@H](C)NC(=O)[C@@H]1CCCN1C(=O)[C@H](CC(N)=O)NC(=O)[C@H](CC(=O)O)NC(=O)[C@@H]1CCCN1C(=O)[C@H](CCCCN)NC(=O)[C@H](CO)NC(=O)[C@@H]1CCCN1C(=O)[C@@H](N)Cc1ccc(O)cc1)C(=O)N[C@@H](CC(N)=O)C(=O)N[C@@H](CC(C)C)C(=O)N[C@H](C(=O)N[C@H](C(=O)N[C@@H](CCCN=C(N)N)C(=O)N[C@@H](CCC(N)=O)C(=O)N[C@@H](CCCN=C(N)N)C(=O)O)[C@@H](C)O)[C@@H](C)CC`: in test [4], the Ratio was 0.7.
